PMC12297526 (Communications Chemistry, 2025)
Where two headings read alike, the source gives them in different places.

Assays:
[1] = cited from earlier work; for pMn: 11 (supplement), 8, 17, 18, 34
Solubility in pure water = assay type: physicochemical; details: 25 °C
[2] = log P estimation by UPLC retention time; assay type: physicochemical; details: estimated from UPLC retention time with calibration standards
Summary of the method: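 Complexes and standards (DMSO, DMF, pyridine, phenol, nitrobenzene) run on reversed-phase UPLC. C18, 2.5 μm, 2.1 × 100 mm column; 10 mM ammonium acetate/ACN gradient at 0.4 mL min−1. Calibration of log TR against known log P for the standards; complex log P read from its retention time.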

[3] = pH 7.4, 25 °C, [Cu(II)] = 10^-5 M; cited from earlier work
[4] = 20 MHz, 298 K; cited from earlier work
normal BALB/c mice = experiment: In vivo T1-weighted MRI of normal mice, 3.0 T clinical scanner; details: intravenous, 0.05 mmol kg^−1
Summary of the method: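 Male BALB/c mice (25 ± 3 g) anaesthetised with avertin (0.6 mL per 20 g) and imaged in a mouse coil at 3.0 T. Coronal and transverse T1-weighted baseline scans taken, then complex given i.v. in PBS pH 7.4 at 0.05 mmol kg−1 and scanning continued ~30 min. Relative enhancement = (SIpost – SIpre)/SIpre × 100% from ROIs on liver and kidney.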

[5] = pH-potentiometric titration, thermodynamic stability constants of Mn; assay type: physicochemical; details: for log KMnL: I = 0.1 M KCl, 25 °C, mean ± SD, n = 3
Summary of the method: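 Ligand and Mn(II) (1.05:1 molar) in 0.1 M KCl titrated with 0.5 M NaOH from pH 1.7 to 12.0 at 25 °C under nitrogen. MnCl2 stock held at pH 6 and calibrated by ICP-MS. Data fitted for stability constants and speciation; titrations in triplicate. pMn calculated at pH 7.4.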

Zn = assay type: physicochemical; details: pH = 6.0, 25 mM Zn(II), 37 °C, 1 mM complex; mean ± SD, n = 3
[6] = 0.1 M KCl; ref 4 (supplement), 15; cited from earlier work
[7] = complexes with heptadentate ligands

## O=C(O)CN1CCNCCN(CC(=O)O)CCN(CC(=O)O)CC1 [DO3A]
[1]; [7]
  log KMnL: 16.55

## O=C([O-])CN1CCNCCNCCN(CC(=O)[O-])CC1.[Mn+2] [Mn(1,4-DO2A)]
Solubility in pure water
  Solubility: 260 mg/mL
[2]
  log P: 0.57
[3]
  half-life (t1/2): 48 h
[4]
  ^20r1 (relaxivity): 2.1 mM⁻¹ s⁻¹
Normal BALB/c mice
  excretion route / organ preference seen by MRI: predominantly excreted through the renal route
[5]
  log KMnL: 15.5
[5]; pH 7.4, [Mn(II)] = [L] = 10^−5 M
  pMn: 7.20
[1]; introduction, Mn(1,4-DO2A) vs Mn(NOTA)
  log KMnL: 16.1

## O=C([O-])CN1CCNCCN(CC(=O)[O-])CCNCC1.[Mn+2] [Mn(1,7-DO2A)]
[2]
  log P: 0.47
[5]
  log KMnL: 14.7

## Mn(EDTA)
[3]
  half-life (t1/2): 0.08 h
[1]; 0.15 M NaCl
  pMn: 7.83

## O=C([O-])CN1CCNCCN(CC(=O)[O-])Cc2cccc(n2)C1.[Mn+2] [Mn(3,9-PC2A)]
[3]
  half-life (t1/2): 21 h
[1]; 0.15 M NaCl
  pMn: 8.64
[1]; 0.15 M NaCl, 11 (supplement), 17
  log KMnL: 17.09

## CCOc1ccc(C[C@@H](CN(CCN(CC(=O)[O-])CC(=O)[O-])CC(=O)[O-])N(CC(=O)[O-])CC(=O)[O-])cc1.[Gd+3].[Na+].[Na+] [Gd(EOB-DTPA)]
Zn
  t1/2 (dissociation half-life): 0.25 h

## O=C(O)CN1CCNCCN(CC(=O)O)CCNCC1 [1,7-DO2A]
[6]
  Σ log KiH: 28.05

## O=C(O)CN1CCN(CC(=O)O)Cc2cccc(n2)CN(CC(=O)O)CC1 [PCTA]
[1]; [7]
  log KMnL: 16.83
